# According to ChEMBL document CHEMBL2311434, “Search for new tools to combat Gram-negative resistant bacteria among amine derivatives of 5-arylidenehydantoin” (2013):
# The source made the active and inactive calls. The rule behind the calls is not given here. Peptide text beside a SMILES is read from it. * marks the point of attachment. βNA = c1ccc2cc(N*)ccc2c1
# Legend:
# [1] = tested on: Klebsiella aerogenes; experiment: Chemosensitization of Enterobacter aerogenes CM-64 overexpressing AcrAB-TolC assessed as decrease in chloramphenicol MIC at 63 uM relative to control; format: functional
# Procedure, shortened: (§1)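 About 10^6 cells were put into 1 mL Mueller-Hinton broth with twofold serial dilutions of the antibiotic (CLSI). A fixed sub-inhibitory compound concentration was added, set without antibiotic, usually ≤1/4 MIC. Controls ran without inhibitor. Plates were read after 18 h at 37 °C. MICs are the means of three independent determinations. Activity gain = MIC without compound / MIC with compound.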
# [2] = tested on: Klebsiella aerogenes; experiment: Chemosensitization of Enterobacter aerogenes CM-64 overexpressing AcrAB-TolC assessed as decrease in sparfloxacin MIC at 63 uM relative to control; format: functional; procedure, shortened: as §1
# [3] = tested on: Klebsiella aerogenes; experiment: Chemosensitization of Enterobacter aerogenes CM-64 overexpressing AcrAB-TolC assessed as decrease in nalidixic acid MIC at 63 uM relative to control; format: functional; procedure, shortened: as §1
# [4] = tested on: Klebsiella aerogenes; experiment: Antibacterial activity against Enterobacter aerogenes CM-64 overexpressing AcrAB-TolC assessed as growth inhibition after 18 hrs by CLSI broth dilution method; format: functional; details: CM-64, 18 h
# Procedure, shortened: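 Intrinsic MIC of each compound with no antibiotic added. About 10^6 cells were inoculated into 1 mL Mueller-Hinton broth with twofold serial dilutions, following CLSI guidelines. Plates were read after 18 h at 37 °C, in triplicate. MIC is the mean of three independent determinations.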
# [5] = tested on: Klebsiella aerogenes; experiment: Antibacterial activity against wild type Enterobacter aerogenes ATCC 13048 assessed as growth inhibition after 18 hrs by CLSI broth dilution method; format: functional; details: ATCC 13048, 18 h
# Procedure, shortened: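 Broth dilution per CLSI in Mueller-Hinton broth, about 10^6 cells per 1 mL, read after 18 h at 37 °C. The compound alone, with no antibiotic, against reference strain ATCC 13048. MIC is the mean of three independent determinations.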
# [6] = tested on: Klebsiella aerogenes; experiment: Chemosensitization of wild type Enterobacter aerogenes ATCC 13048 assessed as decrease in nalidixic acid MIC at 63 uM relative to control; format: functional
# Procedure, shortened: (§2)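 Antibiotic MIC by CLSI broth dilution: about 10^6 cells in 1 mL Mueller-Hinton broth with twofold antibiotic dilutions, 18 h at 37 °C, in triplicate. Compound held at a fixed sub-inhibitory level (≤MIC/4) set without antibiotic. Controls ran without inhibitor and without antibiotic. PAβN 50 µM served as reference. Activity gain = MIC without compound / MIC with compound. MICs are the mean of three determinations.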
# [7] = tested on: Klebsiella aerogenes; experiment: Chemosensitization of wild type Enterobacter aerogenes ATCC 13048 assessed as decrease in sparfloxacin MIC at 63 uM relative to control; format: functional, organism-based; procedure, shortened: as §1
# [8] = tested on: Klebsiella aerogenes; experiment: Chemosensitization of Enterobacter aerogenes CM-64 overexpressing AcrAB-TolC assessed as decrease in sparfloxacin MIC at 200 uM relative to control; format: functional; procedure, shortened: as §1
# [9] = tested on: Klebsiella aerogenes; experiment: Chemosensitization of Enterobacter aerogenes CM-64 overexpressing AcrAB-TolC assessed as decrease in nalidixic acid MIC at 200 uM relative to control; format: functional; procedure, shortened: as §1
# [10] = tested on: Klebsiella aerogenes; experiment: Chemosensitization of wild type Enterobacter aerogenes ATCC 13048 assessed as decrease in nalidixic acid MIC at 200 uM relative to control; format: functional; procedure, shortened: as §1
# [11] = tested on: Klebsiella aerogenes; experiment: Chemosensitization of Enterobacter aerogenes CM-64 overexpressing AcrAB-TolC assessed as decrease in chloramphenicol MIC at 200 uM relative to control; format: functional; procedure, shortened: as §1
# [12] = tested on: Klebsiella aerogenes; experiment: Chemosensitization of Enterobacter aerogenes CM-64 overexpressing AcrAB-TolC assessed as decrease in nalidixic acid MIC at 100 uM relative to control
# [13] = tested on: Klebsiella aerogenes; experiment: Chemosensitization of wild type Enterobacter aerogenes ATCC 13048 assessed as decrease in chloramphenicol MIC at 200 uM relative to control; format: functional, organism-based; procedure, shortened: as §2
# [14] = tested on: Klebsiella aerogenes; experiment: Chemosensitization of wild type Enterobacter aerogenes ATCC 13048 assessed as decrease in […] at 50 uM relative to control; format: functional, organism-based
# [15] = tested on: Klebsiella aerogenes; experiment: Chemosensitization of Enterobacter aerogenes CM-64 overexpressing AcrAB-TolC assessed as decrease in sparfloxacin MIC at 100 uM relative to control; format: functional, organism-based; procedure, shortened: as §1
# [16] = tested on: Klebsiella aerogenes; experiment: Chemosensitization of Enterobacter aerogenes CM-64 overexpressing AcrAB-TolC assessed as decrease in nalidixic acid MIC at 100 uM relative to control; format: functional, organism-based; procedure, shortened: as §1
# [17] = tested on: Klebsiella aerogenes; experiment: Chemosensitization of wild type Enterobacter aerogenes ATCC 13048 assessed as decrease in nalidixic acid MIC at 100 uM relative to control; format: functional; procedure, shortened: as §1
# [18] = tested on: Klebsiella aerogenes; experiment: Chemosensitization of wild type Enterobacter aerogenes ATCC 13048 assessed as decrease in chloramphenicol MIC at 63 uM relative to control; format: functional, organism-based; procedure, shortened: as §2
SMILES,fold change (FC) [2],MIC [4] [µM],MIC [5] [µM],further results
COc1ccc(/C=C2\NC(=O)N(CC(O)CN3CCN(CCO)CC3)C2=O)c(OC)c1 (centres undefined),2,250,125,fold change (FC) [1]: 4; fold change (FC) [3]: 4
CCN(CC)c1ccc(/C=C2\NC(=O)N(CC(O)CN3CCN(CCO)CC3)C2=O)cc1 (centres undefined),4,250,125,fold change (FC) [1]: 4; fold change (FC) [3]: 4; fold change (FC) [6]: 2
COc1ccc(/C=C2\NC(=O)N(CC(O)CNC(C)C)C2=O)c(OC)c1 (centres undefined),4,250,250,fold change (FC) [1]: 4; Activity [7]: Active; fold change (FC) [3]: 4; fold change (FC) [6]: 2
COc1ccccc1N1CCN(CC(O)CN2C(=O)N/C(=C\c3ccccc3)C2=O)CC1 (centres undefined),,1000,500,Activity [8]: inactive; Activity [9]: Active; fold change (FC) [10]: 2
COc1ccc(/C=C2\NC(=O)N(CC(O)CN3CCN(c4ccccc4OC)CC3)C2=O)cc1OC (centres undefined),,1000,1000,fold change (FC) [11]: 2; Activity [8]: inactive; Activity [9]: Active
COc1ccc(/C=C2\NC(=O)N(CC(O)CN3CCOCC3)C2=O)cc1 (centres undefined),,> 2000,> 2000,Activity [2]: inactive
COc1ccc(/C=C2\NC(=O)N(CC(O)CN3CCNCC3)C2=O)cc1.Cl.Cl (centres undefined),2,> 2000,> 2000,
COc1ccccc1N1CCN(CC(O)CN2C(=O)N/C(=C\c3ccc(Cl)cc3)C2=O)CC1 (centres undefined),,1000,500,Activity [8]: inactive; fold change (FC) [10]: 2; fold change (FC) [12]: 4
COc1ccc(/C=C2\NC(=O)N(CC(O)CN3CCN(C(C)=O)CC3)C2=O)cc1 (centres undefined),,> 2000,> 2000,Activity [2]: inactive; Activity [3]: Active
O=C1N/C(=C\c2ccc(Cl)cc2)C(=O)N1CC(O)CN1CCN(CCO)CC1 (centres undefined),,250,250,Activity [2]: inactive; Activity [7]: Active; fold change (FC) [3]: 4
CCOc1ccccc1N1CCN(CC(O)CN2C(=O)N/C(=C\c3ccc(Cl)cc3)C2=O)CC1 (centres undefined),,1000,500,Activity [13]: Active; fold change (FC) [8]: 2; fold change (FC) [12]: 4
O=C(CN1C(=O)N/C(=C\c2ccc(Br)cc2)C1=O)N1CCN(CCO)CC1,,> 1250,> 1250,fold change (FC) [3]: 4
COc1ccc(/C=C2\NC(=O)N(CC(O)CN3CCCCC3)C2=O)cc1 (centres undefined),,> 2000,> 2000,
O=C(N[C@H](CO)[C@H](O)c1ccc([N+](=O)[O-])cc1)C(Cl)Cl [CHLORAMPHENICOL],,256,4,
CC(C)NCC(O)CN1C(=O)N/C(=C\c2ccc(Cl)cc2)C1=O (centres undefined),4,250,250,fold change (FC) [1]: 4; Activity [7]: Active; Activity [3]: Active
O=C(CN1C(=O)N/C(=C\c2ccccc2)C1=O)N1CCN(CCO)CC1,2,250,125,fold change (FC) [1]: 2; fold change (FC) [3]: 4
N=C(N)NCCC[C@H](NC(=O)[C@@H](N)Cc1ccccc1)C(=O)Nc1ccc2ccccc2c1 [PABETAN] (H-Phe-Arg-βNA),,5000,5000,Activity [14]: Active
COc1ccc(/C=C2\NC(=O)N(CC(O)CN3CCN(C)CC3)C2=O)cc1.Cl (centres undefined),2,> 2000,> 2000,
COc1ccc(/C=C2\NC(=O)N(CC(O)CN3CCN(c4ccccc4)CC3)C2=O)cc1OC (centres undefined),,500,500,Activity [15]: inactive; Activity [16]: Active; fold change (FC) [17]: 2
CC(C)NCC(O)CN1C(=O)N/C(=C\c2ccc(Br)cc2)C1=O (centres undefined),,> 1250,> 1250,
COc1ccc(/C=C2\NC(=O)N(CC(O)CNCCCN3CCN(C)CC3)C2=O)cc1.Cl (centres undefined),,> 2000,> 2000,Activity [18]: Active; Activity [2]: inactive; Activity [7]: Active; fold change (FC) [6]: 2
C[C@@H]1CN(c2c(F)c(N)c3c(=O)c(C(=O)O)cn(C4CC4)c3c2F)C[C@H](C)N1 [SPARFLOXACIN],,1,0.06,
CCn1cc(C(=O)O)c(=O)c2ccc(C)nc21 [NALIDIXIC ACID],,128,8,
